{
  "source": "ChEMBL document CHEMBL4414663",
  "about": "“Pyrazole-4-Carboxamide (YW2065): A Therapeutic Candidate for Colorectal Cancer via Dual Activities of Wnt/β-Catenin Signaling Inhibition and AMP-Activated Protein Kinase (AMPK) Activation” (J Med Chem, 2019)",
  "key": {"[1]": {"molecular_target": "AMP-activated protein kinase, AMPK (Homo sapiens) (UniProt P54646+O43741+P54619+Q9UGJ0+Q9Y478+Q13131+Q9UGI9)", "assay": "Activation of AMPK in HEK293 cells with Axin-1 knockdown assessed as increase in AMPK phosphorylation at T172 residue at 10 uM incubated for 24 hrs by Western blot analysis", "assay_type": "cell-based"}, "SW-620 [2]": {"tested_on": "SW-620", "assay": "Inhibition of colony formation in human SW620 cells incubated for 14 days by crystal violet staining based assay", "assay_type": "functional, cell-based", "method_in_brief": "(§1)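 SW480, SW620 or HT29 cells seeded at 300/well in 3 mL medium in 6-well plates with a concentration series of compound. After 14 days, fixed in 4% formaldehyde and stained with 0.5% crystal violet in 25% aqueous MeOH; colonies photographed.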"}, "SW480": {"tested_on": "SW480", "assay": "Inhibition of colony formation in human SW480 cells incubated for 14 days by crystal violet staining based assay", "assay_type": "functional, cell-based", "method_in_brief": "as §1"}, "SW-620 [3]": {"tested_on": "SW-620", "assay": "Growth inhibition of human SW620 cells transfected with lentivrus-encoding shRNA against Axin-1 incubated for 72 hrs by Cell-titer-fluor reagent based assay", "assay_type": "functional", "conditions": "SW-620, 72 h", "method_in_brief": "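SW620 cells, parental, overexpressing β-catenin S33Y, or with Axin-1 knocked down by lentiviral shRNA. Treated with compound or vehicle for 72 h.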"}, "SW-620 [4]": {"tested_on": "SW-620", "assay": "Antitumor activity against human SW620 cells xenografted in nude mouse assessed as reduction in tumor weight at 50 mg/kg, ip QD for 32 consecutive days", "assay_type": "functional, organism-based", "method_in_brief": "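Six-week-old nude mice injected subcutaneously with 2×10^6 SW620 cells. Randomised at mean tumor volume 100–200 mm³ (n=6/group). Given 10 or 50 mg/kg ip daily for 32 consecutive days; vehicle 10% DMSO, 10% Kolliphor, 80% saline. Tumor volume measured every other day. Tumors weighed after euthanasia at day 32. t test against vehicle.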"}, "[5]": {"assay": "Toxicity in C57BL/6 mouse assessed as effect on AST level at 100 mg/kg/day, ip for 21 days", "assay_type": "organism-based", "conditions": "in vivo, 504 h"}},
  "note": "The source made the active and inactive calls. The rule behind the calls is not given here.",
  "data": [
    {"smiles": "Cc1c(C(=O)Nc2ccc3ccccc3n2)cnn1-c1ccccc1Br", "values": [
      {"measurement": "Activity", "setting": "[1]", "result": "inactive"},
      {"measurement": "inhibition", "setting": "SW-620 [2]", "result": "Dose-dependent effect"},
      {"measurement": "inhibition", "setting": "SW480", "result": "Dose-dependent effect"},
      {"measurement": "IC50", "setting": "SW-620 [3]", "result": 85.4, "unit": "nM"},
      {"measurement": "Activity", "setting": "SW-620 [4]", "result": "Active"},
      {"measurement": "Activity", "setting": "[5]", "result": "Non-Toxic"}
    ]}
  ]
}
